One data set deals with T1, Squalene synthase (Homo sapiens, UniProt P37268).
T1 sequence (P37268 whole entry): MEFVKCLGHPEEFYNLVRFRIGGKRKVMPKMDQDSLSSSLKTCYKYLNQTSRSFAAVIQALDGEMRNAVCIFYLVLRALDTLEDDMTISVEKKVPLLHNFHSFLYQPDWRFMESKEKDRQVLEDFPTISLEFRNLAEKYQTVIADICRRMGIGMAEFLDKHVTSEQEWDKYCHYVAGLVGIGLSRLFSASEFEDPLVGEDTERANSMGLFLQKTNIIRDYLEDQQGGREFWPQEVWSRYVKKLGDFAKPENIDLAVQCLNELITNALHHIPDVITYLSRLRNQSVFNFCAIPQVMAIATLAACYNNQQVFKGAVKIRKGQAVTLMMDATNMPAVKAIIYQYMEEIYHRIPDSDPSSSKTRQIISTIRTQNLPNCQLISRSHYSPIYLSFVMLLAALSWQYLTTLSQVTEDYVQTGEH
Description: Inhibition of recombinant squalene synthase assessed as conversion of trans,trans-[1-3H]farnesyl pyrophosphate to [3H]squalene after 10 mins by liquid scintillation counting. The procedure, abridged:
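Recombinant SQS in 1 mM NADPH, 5 mM DTT, 10% PBS, 10 mM sodium fluoride and 0.5 mM MgCl₂, pH 7.5. Compounds were added from DMSO at defined concentrations. The reaction was started with farnesyl pyrophosphate plus 0.2 nM trans,trans-[1-³H]-farnesyl pyrophosphate, run 10 min at 37 °C, then extracted with chloroform/methanol. IC50 values are means of three experiments.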

Data set [1] in a line: Stability in human liver microsomes assessed as compound remaining after 60 mins. The class given is ADME, Microsome. As to conditions: read-out: Stability. (In general: Microsomes from liver hold many membrane-bound enzymes, among them those of drug oxidation.)
Data set [2] deals with Mus musculus. The data set can be described thus: In vivo inhibition of squalene synthase in NMRI mouse assessed as inhibition of hepatic [14C]cholesterol biosynthesis at 3 mg/kg, po measured after 1 hr by liquid scintillation counting.
Data set [3] deals with Mus musculus. Description: In vivo inhibition of squalene synthase in NMRI mouse assessed as inhibition of hepatic [14C]cholesterol biosynthesis at 1 mg/kg, po measured after 1 hr by liquid scintillation counting.

The record followed here is ChEMBL document CHEMBL1777787, “Identification of 4H,6H-[2]benzoxepino[4,5-c][1,2]oxazoles as novel squalene synthase inhibitors” (Bioorg Med Chem Lett, 2011).

Regarding `COc1cccc([C@H]2O[C@H](CC(=O)N3CCC(CC(=O)O)CC3)C(=O)N(CC(C)(C)CO)c3ccc(Cl)cc32)c1OC`, the IC50 at Squalene synthase was found to be 260 nM. Also, the remaining at 1 h in data set [1] was found to be 37%.

For `COc1cccc([C@H]2O[C@H](CC(=O)N3CC[C@@H](O)C3)c3noc(C(C)C)c3-c3ccc(Cl)cc32)c1OC`, the IC50 on Squalene synthase was 162 nM.

Consider `COc1cccc([C@H]2O[C@H](CC(=O)N3CCC(CC(=O)O)CC3)C(=O)N(CC(C)(C)COC(C)=O)c3ccc(Cl)cc32)c1OC` [LAPAQUISTAT ACETATE], for which the IC50 at Squalene synthase was determined as 213 nM. In addition, the remaining at 1 h in data set [1] turned out to be 7%. In the data set with Mus musculus [2], the inhibition in vivo at 3 mg/kg was 73%. In the data set on Mus musculus [3], the inhibition in vivo at 1 mg/kg was determined as 59%.

Consider `COc1cccc([C@H]2O[C@H](CC(=O)O)C(=O)N(CC(C)(C)CO)c3ccc(Cl)cc32)c1OC`, for which the IC50 on Squalene synthase stood at 223 nM.

Consider `COc1cccc([C@@H]2O[C@@H](CC(=O)O)c3noc(C(C)C)c3-c3ccc(Cl)cc32)c1OC`, for which the IC50 at Squalene synthase was 1420 nM.

For the molecule `COc1cccc([C@H]2O[C@H](CC(=O)N3CCC(CC(=O)O)CC3)c3noc(C(C)C)c3-c3ccc(Cl)cc32)c1OC`, the concentration for half-maximal inhibition (IC50) at Squalene synthase came to 131 nM. Moreover, the remaining at 1 h in data set [1] turned out to be 91%. The inhibition in vivo at 3 mg/kg with Mus musculus [2] is 80%.

Turning to `COc1cccc(C2OC(CC(=O)O)c3noc(C(C)C)c3-c3ccc(Cl)cc32)c1OC` (single isomer, unassigned; enantiomer 3), the IC50 at Squalene synthase was 169 nM. The remaining at 1 h in data set [1] was 64%. In the data set with Mus musculus [2], the inhibition in vivo at 3 mg/kg was 31%.

Regarding `COc1cccc([C@H]2O[C@H](CC(=O)O)c3noc(C(C)C)c3-c3ccc(Cl)cc32)c1OC`, the IC50 at Squalene synthase worked out at 56 nM. Also, the remaining at 1 h in data set [1] was 100%. Also, in the data set on Mus musculus [2], the inhibition in vivo at 3 mg/kg is 58%.

Turning to `COc1cccc(C2OC(CC(=O)O)c3noc(C(C)C)c3-c3ccc(Cl)cc32)c1OC` (single isomer, unassigned; enantiomer 2), at Squalene synthase, the IC50 was found to be 5500 nM.

On to `COc1cccc([C@H]2O[C@H](CC(=O)N3CCC(C(=O)O)CC3)c3noc(C(C)C)c3-c3ccc(Cl)cc32)c1OC`, for which, on Squalene synthase, the IC50 worked out at 112 nM.

A word on the IC50: it is the point on the concentration scale where inhibition reaches its midpoint. What is called inhibition in vivo is the relative decrease from the control value, in per cent.
